Consider two molecules from ChEMBL document CHEMBL3580644, “Synthesis of piperlongumine analogues and discovery of nuclear factor erythroid 2-related factor 2 (Nrf2) activators as potential neuroprotective agents” (J Med Chem, 2015).

For assay [1], the system named is PC-12. The experiment in a line: Cytoprotection activity against H2O2-induced cytotoxicity in rat PC12 cells assessed as increase in cell viability pre-incubated for 24 hrs before H2O2 exposure for 12 hrs by MTT assay. Type of assay: functional, cell-based.
Assay [2] can be described thus: Cytoprotection activity against H2O2-induced cytotoxicity in rat PC12 cells assessed as increase in cell viability at 20 uM pre-incubated for 24 hrs before H2O2 exposure for 12 hrs by MTT assay. Type of assay: functional, PC-12. On the technique in general: Tetrazolium assays rely on reduction of a dye to a coloured formazan, in cell work by metabolically active cells.

Assay [3] relates to PC-12. As to the kind of experiment: Cytoprotection activity against 6-OHDA-induced apoptosis in rat PC12 cells assessed as reduction in apoptotic nuclei levels at 10 and 20 uM pre-incubated for 24 hrs before 6-OHDA exposure for 5 hrs by Hoechst 33342 staining based fluorescent microscopy. Type of assay: functional, cell-based. An outline of the steps:
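PC12 cells seeded 2×10^5/well, grown 1 day, pretreated with compound 24 h, then medium replaced with fresh medium containing 200 μM 6-OHDA or 500 μM H2O2 for 5 h; Hoechst 33342 added at 5 μg/mL final; condensed, brightly fluorescent nuclei counted as apoptotic under fluorescence microscopy.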

Assay [4] relates to PC-12. The experiment in a line: Induction of antioxidant genes expression in rat PC12 cells assessed as increase in NQO1 mRNA level at 20 uM incubated for 6 hrs by qRT-PCR method. Type of assay: functional, cell-based. An outline of the steps:
(§1)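 PC12 cells, 1×10^6 per 60-mm dish, 1 day, then 20 μM compound for 0, 3, 6 and 12 h; total RNA isolated, quantified by 260/280 absorbance; mRNA by real-time RT-PCR normalized to GAPDH; mean ± SD of three independent experiments versus 0 h.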

The subject of assay [5] is PC-12. The experiment in a line: Induction of antioxidant genes expression in rat PC12 cells assessed as increase in GCLC mRNA level at 20 uM incubated for 6 hrs by qRT-PCR method. Type of assay: functional, cell-based. An outline of the steps:
as §1

Assay [6] concerns PC-12. As to the kind of experiment: Induction of antioxidant genes expression in rat PC12 cells assessed as increase in Trx1 mRNA level at 20 uM incubated for 3 hrs by qRT-PCR method. Type of assay: functional, cell-based. An outline of the steps:
as §1

Assay [7] has as its system PC-12. The experiment in a line: Induction of antioxidant defense system in rat PC12 cells assessed as increase in GSH level incubated for 24 hrs. Type of assay: functional, cell-based. The procedure, abridged:
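Total glutathione: cells extracted in KPE buffer (0.1% Triton X-100, 0.6% sulfosalicylic acid, 5 mM EDTA, 0.1 M PBS pH 7.5), sonicated on ice, centrifuged 3000 g 4 min at 4 °C; supernatant assayed enzymatically. PC12 cells 1×10^6 in 60-mm dishes, compound 24 h; stress lines add 500 μM H2O2 or 200 μM 6-OHDA 12 h.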

Assay [8] has as its system PC-12. As to the kind of experiment: Induction of antioxidant defense system in rat PC12 cells assessed as increase in NQO1 activity level incubated for 24 hrs by DCPIP dye reduction based spectrophotometry. Type of assay: functional, cell-based. An outline of the steps:
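NQO1: PC12 lysate in RIPA buffer, 5 μg protein into 20 mM Tris-HCl pH 7.4, 200 μM NADH, 40 μM DCPIP; A600 decrease read every 8 s for 2 min at room temperature ± 20 μM dicoumarol; dicoumarol-inhibitable rate used, expressed as % of DMSO control. Cells pretreated 24 h; stress lines then 500 μM H2O2 or 200 μM 6-OHDA 12 h.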

In assay [9] the test system is PC-12. As to the kind of experiment: Induction of antioxidant defense system in rat PC12 cells assessed as increase in Trx activity level incubated for 24 hrs by recombinant rat TrxR1 based assay. Type of assay: functional, cell-based. The procedure, abridged: (§2)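 Cellular Trx activity: extract with 20 μg protein incubated 30 min at 37 °C in 100 mM Tris-HCl pH 7.4 with 0.3 mM insulin, 660 μM NADPH, 3 mM EDTA, 60 nM recombinant rat TrxR1; stopped with 1 mM DTNB in 6 M guanidine-HCl pH 8.0; A412 minus TrxR-free blank; % of DMSO control.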

Assay [10] concerns PC-12. The experiment in a line: Induction of antioxidant defense system in rat PC12 cells assessed as increase in TrxR activity level incubated for 24 hrs by Escherichia coli Trx based assay. Type of assay: functional, cell-based. An outline of the steps: (§3)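 Cellular TrxR activity: extract with 20 μg protein incubated 30 min at 37 °C in 100 mM Tris-HCl pH 7.4 containing 0.3 mM insulin, 660 μM NADPH, 3 mM EDTA, 4 μM E. coli Trx; stopped with 1 mM DTNB in 6 M guanidine-HCl pH 8.0; A412 minus Trx-free blank; % of DMSO control.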

Assay [11] relates to PC-12. As to the kind of experiment: Cytoprotection activity against H2O2-induced oxidative stress in rat PC12 cells assessed as Trx activity at pre-incubated for 24 hrs before H2O2 exposure for 12 hrs by recombinant rat TrxR1 based assay. Type of assay: functional, cell-based. An outline of the steps: as §2
The subject of assay [12] is PC-12. The experiment in a line: Cytoprotection activity against H2O2-induced oxidative stress in rat PC12 cells assessed as TrxR1 activity at pre-incubated for 24 hrs before H2O2 exposure for 12 hrs by Escherichia coli Trx based assay. Type of assay: functional, cell-based. An outline of the steps: as §3
Assay [13] deals with PC-12. The experiment in a line: Cytoprotection activity against 6-OHDA-induced oxidative stress in rat PC12 cells assessed as Trx activity at pre-incubated for 24 hrs before 6-OHDA exposure for 12 hrs by recombinant rat TrxR1 based assay. Type of assay: functional, cell-based. An outline of the steps:
as §2

Assay [14] addresses T1, Nuclear factor erythroid 2-related factor 2 (Rattus norvegicus) (UniProt O54968).
T1 sequence (whole entry): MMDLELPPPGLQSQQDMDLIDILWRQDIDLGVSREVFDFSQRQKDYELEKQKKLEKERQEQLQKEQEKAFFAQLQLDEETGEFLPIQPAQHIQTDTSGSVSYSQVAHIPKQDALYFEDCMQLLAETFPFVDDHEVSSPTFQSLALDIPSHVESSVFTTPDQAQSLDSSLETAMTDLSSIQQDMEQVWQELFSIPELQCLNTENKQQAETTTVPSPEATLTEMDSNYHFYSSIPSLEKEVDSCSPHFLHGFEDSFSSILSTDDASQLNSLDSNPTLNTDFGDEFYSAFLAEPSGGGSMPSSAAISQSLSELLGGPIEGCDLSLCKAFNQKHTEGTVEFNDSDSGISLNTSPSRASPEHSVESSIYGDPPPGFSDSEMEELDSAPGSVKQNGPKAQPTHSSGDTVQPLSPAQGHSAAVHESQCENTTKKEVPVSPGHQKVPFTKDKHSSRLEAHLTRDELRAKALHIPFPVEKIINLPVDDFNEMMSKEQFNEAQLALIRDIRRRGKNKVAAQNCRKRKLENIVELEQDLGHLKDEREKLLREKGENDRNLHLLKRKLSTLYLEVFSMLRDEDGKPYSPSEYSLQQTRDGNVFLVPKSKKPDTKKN
The experiment in a line: Induction of Nrf2-mediated antioxidant genes expression in rat PC12 cells assessed as increase in HO1 protein expression at 10 and 20 uM incubated for 20 hrs by Western blotting method. Type of assay: cell-based. To be noted: PC-12.

Assay [15] has as its target T1, Nuclear factor erythroid 2-related factor 2 (Rattus norvegicus). The experiment in a line: Induction of Nrf2-mediated antioxidant genes expression in rat PC12 cells assessed as increase in Trx1 protein expression at 10 and 20 uM incubated for 20 hrs by Western blotting method. Type of assay: cell-based. The conditions noted are these: PC-12. (In general: A western blot detects proteins with antibodies after separation by electrophoresis.)

For assay [16], the system named is PC-12. As to the kind of experiment: Cytoprotection activity against H2O2-induced cytotoxicity in rat PC12 cells assessed as cell viability at 10 and 20 uM pre-incubated for 24 hrs before H2O2 exposure for 12 hrs in presence of non-trageting shRNA by MTT assay. Type of assay: functional, cell-based.

Active and inactive are the calls of the source. The rule behind the calls is not given here.

`COc1ccc(/C=C/C(=O)N2CCCC2=O)cc1`: the Activity result was “Dose-dependent effect” in [1] and 80% in assay [2]. Moreover, the outcome in assay [3], in [4], in assay [5], in [6], in [7] and in [8] was Active. Further, the outcome in [9], in [10], in assay [11], in [12], in [13] and in assay [14] was Active. Moreover, the result in [15] and in assay [16] was Active.

For `COc1cc(/C=C/C(=O)N2CCCCC2=O)cc(OC)c1OC`, the Activity entry in [1] was “Dose-dependent effect”; in assay [2], 75%. For the same molecule, the outcome in assay [3], in assay [4], in assay [5], in assay [6], in assay [7] and in assay [8] was Active. The result in [9], in assay [10], in [11], in [12], in assay [13] and in assay [14] was Active. Besides, the outcome in assay [15] and in assay [16] was Active.
